≈ marks a conversion by molar mass, not a printed value. Calls of active or inactive are those of the source. The rule behind the calls is not given here.
Experiments:
[1] = target: T1, Serine/threonine-protein kinase B-raf (Homo sapiens, UniProt P15056, V600E); assay: Inhibition of recombinant BRAF V600E mutant (unknown origin) assessed as ADP formation measured for 5 hrs by pyruvate kinase/lactate dehydrogenase coupled assay in presence of ATP, MEK1, NADH
[2] = target: Vascular endothelial growth factor receptor 2 (Homo sapiens, UniProt P35968); assay: Inhibition of KDR (unknown origin)
Vascular endothelial growth factor receptor 2, sequence (P35968 whole entry): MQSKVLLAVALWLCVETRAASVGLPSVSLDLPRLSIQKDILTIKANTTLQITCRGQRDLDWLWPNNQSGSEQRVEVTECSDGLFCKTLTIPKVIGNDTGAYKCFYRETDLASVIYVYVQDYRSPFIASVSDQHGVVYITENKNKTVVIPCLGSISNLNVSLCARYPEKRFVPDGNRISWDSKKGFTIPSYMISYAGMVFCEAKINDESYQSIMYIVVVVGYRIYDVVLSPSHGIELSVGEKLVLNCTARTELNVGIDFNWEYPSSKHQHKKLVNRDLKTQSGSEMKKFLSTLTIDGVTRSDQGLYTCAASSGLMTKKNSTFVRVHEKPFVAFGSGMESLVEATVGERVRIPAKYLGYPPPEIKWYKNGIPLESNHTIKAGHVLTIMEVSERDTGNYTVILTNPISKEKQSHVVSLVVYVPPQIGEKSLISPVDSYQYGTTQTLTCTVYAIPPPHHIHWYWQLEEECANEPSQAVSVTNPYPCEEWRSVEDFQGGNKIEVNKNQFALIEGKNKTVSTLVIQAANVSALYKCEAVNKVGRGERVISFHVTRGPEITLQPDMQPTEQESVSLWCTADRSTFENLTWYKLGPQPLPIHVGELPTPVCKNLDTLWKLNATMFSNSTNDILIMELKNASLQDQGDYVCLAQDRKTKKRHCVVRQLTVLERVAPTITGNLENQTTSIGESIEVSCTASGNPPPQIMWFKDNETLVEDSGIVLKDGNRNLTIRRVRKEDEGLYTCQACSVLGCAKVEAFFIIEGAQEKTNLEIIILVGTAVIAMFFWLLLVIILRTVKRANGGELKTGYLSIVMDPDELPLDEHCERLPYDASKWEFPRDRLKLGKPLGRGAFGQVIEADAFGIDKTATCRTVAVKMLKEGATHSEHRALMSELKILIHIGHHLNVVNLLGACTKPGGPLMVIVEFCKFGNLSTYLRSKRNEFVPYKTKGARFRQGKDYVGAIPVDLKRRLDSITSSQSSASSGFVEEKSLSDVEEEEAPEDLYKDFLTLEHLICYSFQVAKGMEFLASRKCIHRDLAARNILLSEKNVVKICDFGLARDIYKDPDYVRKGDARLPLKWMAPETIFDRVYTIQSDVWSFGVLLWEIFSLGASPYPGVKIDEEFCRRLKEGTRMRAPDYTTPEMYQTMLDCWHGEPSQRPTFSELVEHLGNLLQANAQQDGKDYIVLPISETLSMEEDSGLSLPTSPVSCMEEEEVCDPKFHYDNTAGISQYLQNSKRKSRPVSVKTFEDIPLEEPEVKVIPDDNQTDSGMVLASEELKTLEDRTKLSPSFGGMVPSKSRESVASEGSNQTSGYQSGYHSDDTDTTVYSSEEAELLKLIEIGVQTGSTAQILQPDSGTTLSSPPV

A-375 = assay: cells; settings: Homo sapiens, A-375, 72 h
HCT-116 = assay: cells; settings: Homo sapiens, HCT-116, 67 h
[3] = target: Serine/threonine-protein kinase B-raf (Homo sapiens, UniProt P15056); assay: Inhibition of wild type BRAF (unknown origin) assessed as ADP formation measured for 5 hrs by pyruvate kinase/lactate dehydrogenase coupled assay in presence of ATP, MEK1, NADH
Serine/threonine-protein kinase B-raf (Homo sapiens, UniProt P15056), sequence (P15056 whole entry): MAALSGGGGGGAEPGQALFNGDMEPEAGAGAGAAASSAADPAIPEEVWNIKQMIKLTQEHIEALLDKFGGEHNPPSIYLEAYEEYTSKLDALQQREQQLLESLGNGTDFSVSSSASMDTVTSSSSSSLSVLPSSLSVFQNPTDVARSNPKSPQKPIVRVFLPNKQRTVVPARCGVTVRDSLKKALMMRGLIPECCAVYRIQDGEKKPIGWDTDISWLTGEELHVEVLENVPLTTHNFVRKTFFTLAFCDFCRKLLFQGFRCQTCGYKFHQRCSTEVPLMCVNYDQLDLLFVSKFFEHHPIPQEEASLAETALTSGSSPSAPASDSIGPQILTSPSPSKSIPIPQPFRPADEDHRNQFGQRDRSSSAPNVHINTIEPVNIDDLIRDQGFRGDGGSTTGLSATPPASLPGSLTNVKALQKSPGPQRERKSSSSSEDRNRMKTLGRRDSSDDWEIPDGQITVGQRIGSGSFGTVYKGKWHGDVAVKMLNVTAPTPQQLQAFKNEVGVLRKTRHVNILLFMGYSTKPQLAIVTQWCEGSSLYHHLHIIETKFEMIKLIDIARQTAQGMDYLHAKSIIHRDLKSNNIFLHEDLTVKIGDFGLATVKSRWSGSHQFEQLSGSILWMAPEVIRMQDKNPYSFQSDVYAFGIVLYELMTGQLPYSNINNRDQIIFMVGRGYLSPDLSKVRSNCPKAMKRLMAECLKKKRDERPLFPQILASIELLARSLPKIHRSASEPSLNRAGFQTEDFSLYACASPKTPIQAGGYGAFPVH

[4] = target: RAF proto-oncogene serine/threonine-protein kinase (Homo sapiens, UniProt P04049); assay: Inhibition of wild type CRAF (unknown origin) assessed as ADP formation measured for 5 hrs by pyruvate kinase/lactate dehydrogenase coupled assay in presence of ATP, MEK1, PEP, NADH
RAF proto-oncogene serine/threonine-protein kinase, sequence (P04049 whole entry): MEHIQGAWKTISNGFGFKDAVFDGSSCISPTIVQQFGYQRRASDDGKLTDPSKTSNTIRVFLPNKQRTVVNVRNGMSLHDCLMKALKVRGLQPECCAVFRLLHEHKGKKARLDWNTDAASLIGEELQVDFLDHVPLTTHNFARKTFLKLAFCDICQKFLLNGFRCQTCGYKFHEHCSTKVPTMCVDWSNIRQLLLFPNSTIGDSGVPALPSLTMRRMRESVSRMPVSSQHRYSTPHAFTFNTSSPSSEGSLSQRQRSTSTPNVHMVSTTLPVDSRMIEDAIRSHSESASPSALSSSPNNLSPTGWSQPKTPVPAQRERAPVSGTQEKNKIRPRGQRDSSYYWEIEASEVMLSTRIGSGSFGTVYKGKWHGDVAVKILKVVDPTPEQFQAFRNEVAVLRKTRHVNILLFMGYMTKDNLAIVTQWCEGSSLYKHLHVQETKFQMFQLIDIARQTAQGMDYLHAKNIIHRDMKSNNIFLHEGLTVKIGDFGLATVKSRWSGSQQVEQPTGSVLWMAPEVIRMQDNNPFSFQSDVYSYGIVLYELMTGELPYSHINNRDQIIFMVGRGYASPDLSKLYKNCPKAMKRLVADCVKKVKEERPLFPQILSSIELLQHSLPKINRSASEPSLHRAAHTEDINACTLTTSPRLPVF

[5] = target: T1, Serine/threonine-protein kinase B-raf; assay: Inhibition of BRAF V600E mutant in human A375 cells assessed as inhibition of ERK phosphorylation measured after 72 hrs by ELISA assay; assay type: cell-based, A-375
GTPase KRas = GTPase KRas (Homo sapiens, UniProt P01116, G13D); assay: Inhibition of KRAS G13D mutant in human HCT116 cells assessed as inhibition of ERK phosphorylation by ELISA; assay type: cell-based, HCT-116
GTPase KRas, sequence (P01116 whole entry G13D): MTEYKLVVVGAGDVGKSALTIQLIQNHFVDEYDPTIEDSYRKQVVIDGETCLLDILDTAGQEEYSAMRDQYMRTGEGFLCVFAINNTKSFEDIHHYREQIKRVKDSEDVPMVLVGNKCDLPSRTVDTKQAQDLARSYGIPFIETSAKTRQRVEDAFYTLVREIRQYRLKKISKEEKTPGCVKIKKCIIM
Outline: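 HCT116 cells (KRAS G13D, BRAF WT; RAF signalling via CRAF) were treated with compound, and the change in cellular phospho-ERK was measured. IC50 was taken as the concentration inhibiting phospho-ERK.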

[6] = target: Dual specificity mitogen-activated protein kinase kinase; MEK1/2 (Homo sapiens, UniProt P36507+Q02750); assay: Inhibition of MEK (unknown origin)
[7] = Clearance in po dosed rat administered as suspension; assay type: ADME, organism-based; settings: in vivo
[8] = Clearance in po dosed dog administered as suspension; assay type: ADME, organism-based, Canis lupus familiaris; settings: in vivo
[9] = Oral bioavailability in rat administered as suspension; assay type: ADME, organism-based; settings: in vivo
[10] = Oral bioavailability in dog administered as suspension; assay type: ADME, organism-based, Canis lupus familiaris; settings: in vivo
[11] = Solubility of the compound in simulated fed intestinal fluid; assay type: ADME
[12] = Solubility of the compound in simulated fasted intestinal fluid; assay type: ADME
Mus musculus [13] = assay: In vivo inhibition of BRAF V600E mutant in human A375 cells xenografted in po dosed athymic nu/nu mouse assessed as inhibition of ERK phosphorylation after 2 hrs by ELISA; assay type: functional; settings: A-375, po
Mus musculus [14] = assay: In vivo inhibition of BRAF V600E mutant in human A375 cells xenografted in po dosed athymic nu/nu mouse assessed as plasma concentration required to inhibit ERK phosphorylation by 50% after 2 hrs by ELISA; assay type: functional, A-375
Mus musculus [15] = assay: In vivo inhibition of BRAF V600E mutant in human A375 cells xenografted in po dosed athymic nu/nu mouse assessed as plasma concentration required to inhibit ERK phosphorylation by 80% after 2 hrs by ELISA; assay type: functional, A-375
Mus musculus [16] = assay: Toxicity in athymic nu/nu mouse xenografted with human HT-29 cells assessed as body weight loss at 10 to 20 mg/kg, po bid administered for 28 days; assay type: organism-based; settings: in vivo, 672 h
Outline: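 HT-29 (BRAF V600E) xenograft mice dosed orally for 28 days; body weight loss monitored.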

Rattus norvegicus [17] = species on record: Rattus norvegicus; assay: Toxicity in rat assessed as inflammation; assay type: organism-based; settings: in vivo
Rattus norvegicus [18] = species on record: Rattus norvegicus; assay: Toxicity in rat assessed as hyperbilirubinemia; assay type: organism-based; settings: in vivo
Rattus norvegicus [19] = species on record: Rattus norvegicus; assay: Toxicity in rat assessed as skeletal muscle degeneration; assay type: organism-based; settings: in vivo
Rattus norvegicus [20] = species on record: Rattus norvegicus; assay: Toxicity in rat assessed as bone marrow hypocellularity; assay type: organism-based; settings: in vivo
Canis familiaris [21] = species on record: Canis familiaris; assay: Toxicity in dog assessed as inflammation; assay type: organism-based, Canis lupus familiaris; settings: in vivo
Canis familiaris [22] = species on record: Canis familiaris; assay: Toxicity in dog assessed as hyperbilirubinemia; assay type: organism-based, Canis lupus familiaris; settings: in vivo
Canis familiaris [23] = species on record: Canis familiaris; assay: Toxicity in dog assessed as skeletal muscle degeneration; assay type: organism-based, Canis lupus familiaris; settings: in vivo
Canis familiaris [24] = species on record: Canis familiaris; assay: Toxicity in dog assessed as bone marrow hypocellularity; assay type: organism-based, Canis lupus familiaris; settings: in vivo
Mus musculus [25] = assay: In vivo inhibition of BRAF V600E mutant in human HT-29 cells xenografted in athymic nu/nu mouse assessed as inhibition of ERK phosphorylation at 10 to 20 mg/kg, po bid administered for 28 days by Western blot analysis; assay type: functional, organism-based
Outline: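 HT-29 (BRAF V600E) xenografts in mice, oral dosing for 28 days; after dosing, tumors from individual animals analysed for phospho-ERK by Western blot.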

Mus musculus [26] = assay: In vivo inhibition of BRAF V600E mutant in human HT-29 cells xenografted in po dosed athymic nu/nu mouse assessed as inhibition of ERK phosphorylation administered as bid for 28 days by Western blot

T1 sequence (P15056 2-766 V600E limits assumed): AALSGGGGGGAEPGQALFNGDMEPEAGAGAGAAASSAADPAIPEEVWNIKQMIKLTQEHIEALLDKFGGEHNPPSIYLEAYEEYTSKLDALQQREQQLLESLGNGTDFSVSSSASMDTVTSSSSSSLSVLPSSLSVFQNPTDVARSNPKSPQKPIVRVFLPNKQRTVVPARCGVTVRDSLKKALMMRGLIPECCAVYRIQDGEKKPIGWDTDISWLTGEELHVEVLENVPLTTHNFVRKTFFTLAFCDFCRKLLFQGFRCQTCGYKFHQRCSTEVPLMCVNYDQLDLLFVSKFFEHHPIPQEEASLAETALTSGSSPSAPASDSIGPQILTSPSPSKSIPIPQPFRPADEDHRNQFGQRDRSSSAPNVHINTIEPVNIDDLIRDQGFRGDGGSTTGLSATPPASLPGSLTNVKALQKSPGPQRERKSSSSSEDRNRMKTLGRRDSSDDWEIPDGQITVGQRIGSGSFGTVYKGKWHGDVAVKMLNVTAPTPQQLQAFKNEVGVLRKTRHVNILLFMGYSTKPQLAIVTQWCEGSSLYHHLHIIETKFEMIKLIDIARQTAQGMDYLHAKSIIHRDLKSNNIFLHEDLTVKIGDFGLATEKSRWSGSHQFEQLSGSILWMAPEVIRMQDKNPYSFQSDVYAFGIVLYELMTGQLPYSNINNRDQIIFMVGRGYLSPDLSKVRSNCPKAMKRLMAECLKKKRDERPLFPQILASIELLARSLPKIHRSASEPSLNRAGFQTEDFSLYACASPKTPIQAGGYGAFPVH

Cc1cc(F)c(NC(=O)NCCC(C)(C)C)cc1-c1cc2cnc(N)nc2nc1C
IC50 [1]: 7.9 nM
IC50 [2]: 540 nM
IC50 (A-375): 33 nM
IC50 (HCT-116): 190 nM

CCn1c(=O)c(-c2ccc(F)c(NC(=O)Nc3cc(C(C)(C)C)no3)c2)cc2cnc(NC)cc21
IC50 [1]: 1.2 nM
IC50 [3]: 10 nM
IC50 [4]: 2.9 nM
IC50 [5]: 96 nM
IC50 (GTPase KRas): 91 nM
IC50 [2]: 1.9 nM
IC50 [6]: 4000 nM
CL/F [7]: 13 mL/min/kg
CL/F [8]: 14 mL/min/kg
bioavailability [9]: 28%
bioavailability [10]: 69%
solubility [11]: 310 µg/mL (≈ 648 µM)
solubility [12]: 41 µg/mL (≈ 85.7 µM)
ED50 (Mus musculus [13]): 10.4 mg/kg
ED80 (Mus musculus [13]): 20.5 mg/kg
INH (Mus musculus [14]): 167 ng/mL
INH (Mus musculus [15]): 843 ng/mL
Activity (Mus musculus [16]): Non-toxic
Activity (Rattus norvegicus [17]): Toxic
Activity (Rattus norvegicus [18]): Toxic
Activity (Rattus norvegicus [19]): Toxic
Activity (Rattus norvegicus [20]): Toxic
Activity (Canis familiaris [21]): Toxic
Activity (Canis familiaris [22]): Toxic
Activity (Canis familiaris [23]): Toxic
Activity (Canis familiaris [24]): Toxic
inhibition (Mus musculus [25]): Active
IC50 (A-375): 56 nM
IC50 (HCT-116): 160 nM
inhibition (Mus musculus [26]): Dose-dependent effect

CNc1cc2nc(C)c(-c3ccc(F)c(NC(=O)NCCC(C)(C)C)c3)cc2cn1
IC50 [1]: 3 nM
IC50 [3]: 8.4 nM
IC50 [4]: 1.6 nM
IC50 [5]: 82 nM
IC50 (GTPase KRas): 46 nM
IC50 [2]: 33 nM
IC50 [6]: > 20000 nM
IC50 (A-375): 40 nM
IC50 (HCT-116): 160 nM

CNc1cc2nc(C)c(-c3cc(NC(=O)NCCC(C)(C)C)ccc3C)cc2cn1
IC50 [1]: 4.3 nM
IC50 [3]: 27 nM
IC50 [4]: 6.7 nM
IC50 [5]: 140 nM
IC50 (GTPase KRas): 270 nM
IC50 [6]: > 20000 nM
IC50 (A-375): 35 nM
IC50 (HCT-116): 510 nM

CCn1c(=O)c(-c2cc(NC(=O)NCCC(C)(C)C)c(F)cc2C)cc2cnc(NC)cc21
IC50 [1]: 4.2 nM
IC50 [3]: 11 nM
IC50 [4]: 5.2 nM
IC50 [5]: 40 nM
IC50 (GTPase KRas): 120 nM
IC50 [2]: 25 nM
IC50 [6]: 2500 nM
IC50 (A-375): 34 nM
IC50 (HCT-116): 130 nM

CNc1ncc2cc(-c3ccc(F)c(NC(=O)NCCC(C)(C)C)c3)c(C)nc2n1
IC50 [1]: 7.6 nM
IC50 [3]: 18 nM
IC50 [4]: 2.8 nM
IC50 [5]: 110 nM
IC50 (GTPase KRas): 48 nM
IC50 [2]: 750 nM
IC50 [6]: > 20000 nM
IC50 (A-375): 26 nM
IC50 (HCT-116): 280 nM

Source: ChEMBL document CHEMBL3576847, “Discovery of 1-(3,3-dimethylbutyl)-3-(2-fluoro-4-methyl-5-(7-methyl-2-(methylamino)pyrido[2,3-d]pyrimidin-6-yl)phenyl)urea (LY3009120) as a pan-RAF inhibitor with minimal paradoxical activation and activity against BRAF or RAS mutant tumor cells” (J Med Chem, 2015)
